Active and inactive are the calls of the source. The rule behind the calls is not given here.
Columns and labels:
[1] = target: mTORC2 (Homo sapiens) (UniProt P42345+Q6R327+Q9BVC4+Q9BPZ7); assay: Inhibition of mTORC2 signalling in human U-87 MG cells assessed as decrease in AKT phosphorylation at S473 residue at 0.05 to 1 uM incubated for 48 hrs by Western blot analysis; format: cell-based
How it was run: (§1)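 U-87 MG cells cultured two days, then exposed 48 h to increasing doses. Lysed in RIPA with protease inhibitors; 5 µg protein run on 4-20% SDS gels and transferred to PVDF. Probed for phospho/total AKT, S6, S6K, P62 and LC3, detected by ECL. Band intensities normalized to β-actin.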

[2] = Metabolic stability in mouse plasma assessed as compound remaining at 5 uM and measured after 120 mins by UPLC-MS/MS analysis; format: ADME, cell-free; conditions: read-out: Stability
How it was run: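 Male mouse plasma at 37 °C with compound added from a 5 µM solution […]. Sampled at 0, 15, 30, 45, 60 and 120 min, quenched with acetonitrile and read by LC-MS/MS (MRM) in duplicate. Procaine positive control. Remaining % and t1/2 derived from MRM area relative to t = 0.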

[3] = Antitumor activity in high alert medicated patient derived human GBM1 cells xenografted in immunodeficient nude mouse model assessed as change in tumor volume at 50 mg/kg,ip QD cotreatment with Temozolomide at 42 mg/kg,po QD and measured after 11 days relative to control; format: functional; conditions: time 11 day
How it was run: (§2)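 Female athymic nude mice bearing subcutaneous GBM1-HAM PDX fragments (20 mm³); treatment began day 11 post-implant at tumour volumes 75-196 mm³, 10 per group. Compound i.p. daily in cyclodextrin vehicle (17 days alone, 27 days in combination); temozolomide 42 mg/kg p.o. daily for 5 days in PBS/glucose/Tween 80. Calliper volumes three times weekly; body weight and clinical signs monitored.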

[4] = Metabolic stability in mouse liver microsomes assessed as intrinsic clearance at 2.5 uM and measured upto 45 mins in presence of NADPH by LC-MS/MS analysis; format: ADME, Microsome; conditions: read-out: CLH
[5] = target: T1, Oxysterol-binding protein 1 (Homo sapiens, UniProt P22059); assay: Inhibition of human C-terminal 6-His tagged OSBP ORD domain (401 to 807 residues) expressed in baculovirus-infected Sf9 cells assessed as reduction in DHE transfer from liposome (Le mimicking ER) to liposome (Lg mimicking golgi) with compound by FRET assay
T1 sequence (P22059 whole entry): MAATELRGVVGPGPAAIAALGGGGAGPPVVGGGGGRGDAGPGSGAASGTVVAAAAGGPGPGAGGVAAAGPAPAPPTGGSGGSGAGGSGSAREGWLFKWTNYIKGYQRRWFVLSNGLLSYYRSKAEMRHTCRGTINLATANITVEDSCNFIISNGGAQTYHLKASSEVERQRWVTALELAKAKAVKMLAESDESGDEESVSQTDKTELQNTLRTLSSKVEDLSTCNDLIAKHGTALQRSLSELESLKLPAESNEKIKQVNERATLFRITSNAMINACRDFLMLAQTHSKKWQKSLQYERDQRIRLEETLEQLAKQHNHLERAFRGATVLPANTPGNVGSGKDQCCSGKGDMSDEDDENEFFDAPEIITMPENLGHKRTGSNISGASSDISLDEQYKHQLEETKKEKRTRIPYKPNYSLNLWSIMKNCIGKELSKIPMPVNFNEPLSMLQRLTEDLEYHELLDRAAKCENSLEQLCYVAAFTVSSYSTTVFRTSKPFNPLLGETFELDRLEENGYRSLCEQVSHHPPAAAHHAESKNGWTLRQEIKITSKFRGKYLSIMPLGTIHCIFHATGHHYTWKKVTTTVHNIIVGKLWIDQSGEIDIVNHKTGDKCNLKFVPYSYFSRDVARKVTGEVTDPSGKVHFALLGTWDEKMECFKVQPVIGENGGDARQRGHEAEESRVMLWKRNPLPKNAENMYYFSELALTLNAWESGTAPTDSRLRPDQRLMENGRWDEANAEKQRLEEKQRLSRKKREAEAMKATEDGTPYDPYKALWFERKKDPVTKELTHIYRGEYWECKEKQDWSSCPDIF
How it was run: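 Purified human OSBP ORD (401-807, C-terminal 6×His) from baculovirus-infected Sf9 cells, used in a DHE sterol transfer fluorescence assay. Signal corrected for compound fluorescence. Kinetics fitted linearly or by ΔF = ΔFmax(1 − e^−kt) to give apparent k, which was plotted against compound concentration. Ki from a quadratic (tight binders) or hyperbolic equation, three independent experiments.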

[6] = Metabolic stability in mouse liver microsomes assessed as compound remaining at 2.5 uM and measured after 45 mins in absence of NADPH by LC-MS/MS analysis; format: ADME, Microsome; conditions: read-out: Stability
[7] = target: T2, Oxysterol-binding protein 1 (Homo sapiens) (UniProt P22059); assay: Inhibition of human OSBP in human hTERT-RPE1 cells assessed as increase in OSBP recruitment at TGN and measured after 4 hrs by confocal microscopy; format: cell-based
T2 sequence (whole entry): T1 sequence (P22059 whole entry)

[8] = Antitumor activity in high alert medicated patient derived human GBM1 cells xenografted in immunodeficient nude mouse model assessed as T/C ratio at 20 mg/kg,ip QD cotreatment with Temozolomide at 42 mg/kg,po QD and measured after 11 days; format: functional; conditions: time 11 day; how it was run: as §2
[9] = target: T2, Oxysterol-binding protein 1 (Homo sapiens); assay: Inhibition of human OSBP in human hTERT-RPE1 cells assessed as increase in OSBP recruitment at TGN and measured after 10 mins by confocal microscopy; format: cell-based
[10] = target: mTORC1 (Homo sapiens) (UniProt P42345+Q8N122+Q9BVC4); assay: Inhibition of mTORC1 signalling in human U-87 MG cells assessed as decrease in S6 phosphorylation at S240/244 residue at 0.05 to 1 uM incubated for 48 hrs by Western blot analysis; format: cell-based; how it was run: as §1
[11] = Antitumor activity in high alert medicated patient derived human GBM1 cells xenografted in immunodeficient nude mouse model assessed as tumor growth inhibition at 20 mg/kg,ip QD cotreatment with Temozolomide at 42 mg/kg,po QD and measured after 11 days; format: functional; conditions: GBM1, 264 h; how it was run: as §2
[12] = Antitumor activity in high alert medicated patient derived human GBM1 cells xenografted in immunodeficient nude mouse model assessed as T/C ratio at 50 mg/kg,ip QD and measured after 9 to 11 days; format: functional; conditions: time 9-11 day; how it was run: as §2
[13] = Drug uptake in human hTERT-RPE1 cells assessed as drug co-localization with OSBP perinuclear region of cell incubated for 30 mins by immunofluorescence analysis; format: ADME, cell-based; conditions: tert-rpe1, 0.5 h
How it was run: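 hTERT-RPE-1 cells incubated 30 min with compound, then fixed (4% paraformaldehyde, 0.1% glutaraldehyde, 10 min), quenched with 50 mM NH₄Cl and permeabilized in saponin 0.05%/BSA 0.2%. Immunolabeled for OSBP and TGN-46. Compound imaged directly by UV-adapted widefield fluorescence (excitation 330, emission 410 nm).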

[14] = Toxicity in immunodeficient nude mouse model xenografted with high alert medicated patient derived human GBM1 cells assessed as clinical symptoms at 20 mg/kg,ip QD for 27 days cotreatment with Temozolomide at 42 mg/kg,po QD for 5 days; format: organism-based; conditions: in vivo, 648 h, time 27 day; how it was run: as §2

## CC1(C)CCc2c(O)cc(/C=C/c3cc(O)c4c(c3)C[C@@H]3C(C)(C)[C@H](OC=O)CC[C@@]3(C)O4)cc2O1
[1]
  inhibition: Dose-Dependent Effect
[2]
  remaining at 2 h, 5 µM: 20.2%
[3]
  Activity: 329.18%
[4]
  microsomal CLint at 2.5 µM: 120 µL/min/mg
[5]
  Ki: 1070 nM
[6]
  remaining at 0.75 h, 2.5 µM: 16%
[7]
  inhibition: inactive
[8]
  T/C: 49.91%
[9]
  inhibition: Active
[10]
  inhibition: Dose-Dependent Effect
[11]
  TGDI at 20 mg/kg: 1.75
[12]
  T/C: 70.05%
[13]
  Drug uptake: Active
[14]
  Activity: Non-Toxic
